Laboratory results reported in PMC2592099 (Peptides, 2008).
Read-outs that look alike come from different tables or passages of the source.

Assays:
U-87 MG cells = test: Peptide and peptide-platinate activity, modified MTT assay; type: cell-based; conditions: 24 hours, nonlinear curve fitting, n=3
Summary of the method: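 They were plated at 50,000 cells/mL one day before, then exposed to a concentration series of test compound for 24 h. Viability relative to untreated control was read by modified MTT (Aqueous One). IC50 came from nonlinear curve fit. n≥3.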

MMP-2 [1] = biological target: T1, MMP-2 (Homo sapiens, UniProt P08253); conditions: cited from earlier work
T1 sequence (P08253 110-660): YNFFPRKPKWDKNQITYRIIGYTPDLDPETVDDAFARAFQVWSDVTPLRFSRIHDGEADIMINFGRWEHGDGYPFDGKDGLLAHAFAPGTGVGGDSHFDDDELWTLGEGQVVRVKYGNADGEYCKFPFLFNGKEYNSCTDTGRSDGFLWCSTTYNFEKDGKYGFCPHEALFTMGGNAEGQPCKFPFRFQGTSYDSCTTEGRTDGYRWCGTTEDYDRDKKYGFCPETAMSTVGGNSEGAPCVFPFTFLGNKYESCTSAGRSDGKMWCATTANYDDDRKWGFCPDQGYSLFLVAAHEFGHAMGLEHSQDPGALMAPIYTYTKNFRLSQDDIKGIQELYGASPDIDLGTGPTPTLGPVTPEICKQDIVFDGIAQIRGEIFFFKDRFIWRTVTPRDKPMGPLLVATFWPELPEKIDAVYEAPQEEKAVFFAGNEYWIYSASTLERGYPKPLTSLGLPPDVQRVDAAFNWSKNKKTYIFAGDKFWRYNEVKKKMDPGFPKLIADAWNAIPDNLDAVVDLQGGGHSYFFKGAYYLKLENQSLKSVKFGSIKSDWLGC

MMP-2 [2] = biological target: T1, MMP-2; test: Peptide cleavage kinetics with activated MMP-2; type: biochemical; conditions: for Km / kcat: activated MMP-2 10 nM, Tris-HCl protease buffer pH 7.4, HPLC, n=3
Summary of the method: (§1)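 Reactions were stopped at set times with EDTA. Products were resolved by C18 reversed-phase HPLC (30–70% acetonitrile/0.1% TFA gradient, 15 min, 1 mL/min) with fluorescence and photodiode-array detection. Fragments were assigned against synthetic fragment retention times and confirmed by MALDI-MS. n≥3.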

MMP-9 = MMP-9 (Homo sapiens, UniProt P14780); test: Peptide cleavage kinetics with activated MMP-9; type: biochemical; conditions: for Km / kcat: activated MMP-9 10 nM, Tris-HCl protease buffer pH 7.4, HPLC, n=3
Summary of the method: as §1

Chain of MMP-9 (P14780 107-707 limits assumed): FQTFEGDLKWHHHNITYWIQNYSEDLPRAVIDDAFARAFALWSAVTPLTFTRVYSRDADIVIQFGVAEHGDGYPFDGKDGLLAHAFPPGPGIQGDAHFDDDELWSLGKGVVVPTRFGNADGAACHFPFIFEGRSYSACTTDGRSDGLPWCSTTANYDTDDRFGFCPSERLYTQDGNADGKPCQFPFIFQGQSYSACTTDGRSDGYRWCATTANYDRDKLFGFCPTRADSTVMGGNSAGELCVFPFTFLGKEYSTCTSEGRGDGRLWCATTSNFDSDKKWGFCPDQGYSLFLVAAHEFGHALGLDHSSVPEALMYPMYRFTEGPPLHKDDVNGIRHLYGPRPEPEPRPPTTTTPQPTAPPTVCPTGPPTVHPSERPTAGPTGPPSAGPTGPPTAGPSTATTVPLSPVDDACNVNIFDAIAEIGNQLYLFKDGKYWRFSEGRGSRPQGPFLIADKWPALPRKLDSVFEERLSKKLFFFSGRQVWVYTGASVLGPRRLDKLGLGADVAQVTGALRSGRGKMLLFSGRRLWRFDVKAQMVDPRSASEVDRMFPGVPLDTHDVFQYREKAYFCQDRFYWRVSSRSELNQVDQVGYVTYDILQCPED

Molecule | IC50 (U-87 MG cells) | Km (MMP-2 [2]) | kcat (MMP-2 [2]) | Km (MMP-9) | kcat (MMP-9) | further results
[Cl][Pt-2]([Cl])([Cl])[Cl].[K+].[K+] [K2PtCl4, potassium tetrachloroplatinate] | 70.7 ± 15 µM |  |  |  |  | 
N.N.[Cl][Pt][Cl] [cisplatin] | 46.9 ± 15 µM |  |  |  |  | 
GPAGLLG |  |  |  |  |  | cleavage site (MMP-2 [1]): cleaved between glycine and leucine
K*AGLLC-CONH2 |  | 1400 ± 400 µM | 0.24 ± 0.08 s⁻¹ | 160 ± 100 µM | 0.04 ± 0.01 s⁻¹ | 
K*PAGLLGC-CONH2 |  | 1000 ± 500 µM | 10.7 ± 4.8 s⁻¹ | 400 ± 100 µM | 9.6 ± 2.1 s⁻¹ | cleavage site (MMP-2 [2]; cleaved with MMP-2 for 2 hours, HPLC comparison with synthesized fragment K*PAG): cleaved between glycine and leucine; cleavage site (MMP-9; cleaved with MMP-9 for 2 hours, HPLC comparison with synthesized fragment K*PAG): cleaved between glycine and leucine
